According to ChEMBL document CHEMBL3739379, “Anti-Candida activity and cytotoxicity of a large library of new N-substituted-1,3-thiazolidin-4-one derivatives” (Eur J Med Chem, 2016):
≈ marks a conversion by molar mass, not a printed value.

Each molecule was assayed on Proteus mirabilis (assay: Antibacterial activity against Proteus mirabilis after 18 to 22 hrs by broth microdilution method). Details: not given.
Assay type: functional
Method in brief: (§1)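 Broth microdilution per NCCLS in Mueller-Hinton II broth; isolates subcultured for purity. Compounds dissolved in DMSO, serial dilutions 256 to 0.5 µg/mL; inoculum 10^5/mL. Controls: organism without compound, medium only. Incubation 18 to 22 h at 35 °C. MIC is the lowest concentration giving complete growth inhibition, read by unaided eye.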

Question: For CCC(CC)=N/N=C1\SCC(=O)N1Cc1ccc([N+](=O)[O-])cc1, which MIC is on record?
Answer: Its MIC is > 256 µg/mL.

Question: For C/C(=N\N=C1/SCC(=O)N1Cc1cccc2ccccc12)c1cccs1, which MIC is on record?
Answer: Its MIC is > 256 µg/mL.

Question: Which MIC does the source give for CCC/C(C)=N/N=C1\SCC(=O)N1Cc1cccc2ccccc12 here?
Answer: Its MIC is > 256 µg/mL.

Question: For O=C1CS/C(=N\N=C2CCCCCCC2)N1Cc1ccc([N+](=O)[O-])cc1, which MIC is on record?
Answer: The MIC was > 256 µg/mL.

What follows are molecules tested on Staphylococcus aureus (assay: Antibacterial activity against Staphylococcus aureus after 18 to 22 hrs by broth microdilution method). Details: not given.
Assay type: functional
Method in brief: as §1

Question: With CCC(CC)=N/N=C1\SCC(=O)N1Cc1ccc([N+](=O)[O-])cc1 as the molecule, how does the MIC read?
Answer: Its MIC is > 256 µg/mL.

Question: How did the MIC turn out when C/C(=N\N=C1/SCC(=O)N1Cc1cccc2ccccc12)c1cccs1 was run?
Answer: The MIC was > 256 µg/mL.

Question: For CCC/C(C)=N/N=C1\SCC(=O)N1Cc1cccc2ccccc12, which MIC is on record?
Answer: Its MIC is > 256 µg/mL.

Question: How did the MIC turn out when O=C1CS/C(=N\N=C2CCCCCCC2)N1Cc1ccc([N+](=O)[O-])cc1 was run?
Answer: The MIC was > 256 µg/mL.

The molecules below were run on Candida albicans (assay: Antifungal activity against Candida albicans clinical isolate after 24 hrs by sabouraud dextrose broth based microdilution method). Details: not given.
Assay type: functional
Method in brief: (§2)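 Clinical isolates identified by conventional methods and subcultured for purity. Broth microdilution per NCCLS in Sabouraud dextrose broth; compounds dissolved in DMSO and serially diluted; inoculum 10^3/mL. Controls: fungi without compound, medium only. Incubated 24 h at 37 °C. MIC is the lowest concentration with complete growth inhibition by unaided eye. Values are geometric means over isolates per species.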

Question: Which MIC does the source give for CCC(CC)=N/N=C1\SCC(=O)N1Cc1ccc([N+](=O)[O-])cc1 here?
Answer: The MIC was 2 µg/mL (≈ 5.98 µM).

Question: For C/C(=N\N=C1/SCC(=O)N1Cc1cccc2ccccc12)c1cccs1, which MIC is on record?
Answer: Its MIC is 2 µg/mL (≈ 5.27 µM).

Question: CCC/C(C)=N/N=C1\SCC(=O)N1Cc1cccc2ccccc12 was tested. Which MIC did it give?
Answer: Its MIC is 2 µg/mL (≈ 5.89 µM).

Question: How did the MIC turn out when O=C1CS/C(=N\N=C2CCCCCCC2)N1Cc1ccc([N+](=O)[O-])cc1 was run?
Answer: Its MIC is 4 µg/mL (≈ 10.7 µM).

What follows are molecules tested on Escherichia coli (assay: Antibacterial activity against Escherichia coli at after 18 to 22 hrs by broth microdilution method). Details: not given.
Assay type: functional
Method in brief: as §1

Question: How did the MIC turn out when CCC(CC)=N/N=C1\SCC(=O)N1Cc1ccc([N+](=O)[O-])cc1 was run?
Answer: Its MIC is > 256 µg/mL.

Question: How did the MIC turn out when C/C(=N\N=C1/SCC(=O)N1Cc1cccc2ccccc12)c1cccs1 was run?
Answer: The MIC was > 256 µg/mL.

Question: With CCC/C(C)=N/N=C1\SCC(=O)N1Cc1cccc2ccccc12 as the molecule, how does the MIC read?
Answer: The MIC was > 256 µg/mL.

Question: How did the MIC turn out when O=C1CS/C(=N\N=C2CCCCCCC2)N1Cc1ccc([N+](=O)[O-])cc1 was run?
Answer: The MIC was > 256 µg/mL.

The molecules below were run on Nakaseomyces glabratus (assay: Antifungal activity against Candida glabrata clinical isolate after 24 hrs by sabouraud dextrose broth based microdilution method). Details: not given.
Assay type: functional
Method in brief: as §2

Question: Which MIC does the source give for CCC(CC)=N/N=C1\SCC(=O)N1Cc1ccc([N+](=O)[O-])cc1 here?
Answer: The MIC was 8 µg/mL (≈ 23.9 µM).

Question: How did the MIC turn out when C/C(=N\N=C1/SCC(=O)N1Cc1cccc2ccccc12)c1cccs1 was run?
Answer: The MIC was 8 µg/mL (≈ 21.1 µM).

Question: CCC/C(C)=N/N=C1\SCC(=O)N1Cc1cccc2ccccc12 was tested. Which MIC did it give?
Answer: The MIC was 2 µg/mL (≈ 5.89 µM).

Question: For O=C1CS/C(=N\N=C2CCCCCCC2)N1Cc1ccc([N+](=O)[O-])cc1, which MIC is on record?
Answer: Its MIC is 16 µg/mL (≈ 42.7 µM).

What follows are molecules tested on Enterococcus faecalis (assay: Antibacterial activity against […] faecalis after 18 to 22 hrs by broth microdilution method). Details: not given.
Assay type: functional
Method in brief: as §1

Question: With CCC(CC)=N/N=C1\SCC(=O)N1Cc1ccc([N+](=O)[O-])cc1 as the molecule, how does the MIC read?
Answer: The MIC was > 256 µg/mL.

Question: Which MIC does the source give for C/C(=N\N=C1/SCC(=O)N1Cc1cccc2ccccc12)c1cccs1 here?
Answer: The MIC was > 256 µg/mL.

Question: For CCC/C(C)=N/N=C1\SCC(=O)N1Cc1cccc2ccccc12, which MIC is on record?
Answer: Its MIC is > 256 µg/mL.

Question: How did the MIC turn out when O=C1CS/C(=N\N=C2CCCCCCC2)N1Cc1ccc([N+](=O)[O-])cc1 was run?
Answer: The MIC was > 256 µg/mL.

These molecules were tested on Candida parapsilosis (assay: Antifungal activity against Candida parapsilosis clinical isolate after 24 hrs by sabouraud dextrose broth based microdilution method). Details: Lodderomyces parapsilosis.
Assay type: functional
Method in brief: as §2

Question: With CCC(CC)=N/N=C1\SCC(=O)N1Cc1ccc([N+](=O)[O-])cc1 as the molecule, how does the MIC read?
Answer: The MIC was 128 µg/mL (≈ 383 µM).

Question: With C/C(=N\N=C1/SCC(=O)N1Cc1cccc2ccccc12)c1cccs1 as the molecule, how does the MIC read?
Answer: Its MIC is 16 µg/mL (≈ 42.2 µM).

Question: CCC/C(C)=N/N=C1\SCC(=O)N1Cc1cccc2ccccc12 was tested. Which MIC did it give?
Answer: Its MIC is 2 µg/mL (≈ 5.89 µM).

Question: For O=C1CS/C(=N\N=C2CCCCCCC2)N1Cc1ccc([N+](=O)[O-])cc1, which MIC is on record?
Answer: The MIC was 16 µg/mL (≈ 42.7 µM).

These molecules were tested on Klebsiella oxytoca (assay: Antibacterial activity against Klebsiella oxytoca after 18 to 22 hrs by broth microdilution method). Details: not given.
Assay type: functional
Method in brief: as §1

Question: With CCC(CC)=N/N=C1\SCC(=O)N1Cc1ccc([N+](=O)[O-])cc1 as the molecule, how does the MIC read?
Answer: Its MIC is > 256 µg/mL.

Question: With C/C(=N\N=C1/SCC(=O)N1Cc1cccc2ccccc12)c1cccs1 as the molecule, how does the MIC read?
Answer: The MIC was > 256 µg/mL.

Question: How did the MIC turn out when CCC/C(C)=N/N=C1\SCC(=O)N1Cc1cccc2ccccc12 was run?
Answer: Its MIC is > 256 µg/mL.

Question: With O=C1CS/C(=N\N=C2CCCCCCC2)N1Cc1ccc([N+](=O)[O-])cc1 as the molecule, how does the MIC read?
Answer: Its MIC is > 256 µg/mL.

Each molecule was assayed on Candida tropicalis (assay: Antifungal activity against Candida tropicalis clinical isolate after 24 hrs by sabouraud dextrose broth based microdilution method). Details: not given.
Assay type: functional
Method in brief: as §2

Question: CCC(CC)=N/N=C1\SCC(=O)N1Cc1ccc([N+](=O)[O-])cc1 was tested. Which MIC did it give?
Answer: The MIC was 8 µg/mL (≈ 23.9 µM).

Question: C/C(=N\N=C1/SCC(=O)N1Cc1cccc2ccccc12)c1cccs1 was tested. Which MIC did it give?
Answer: Its MIC is 2 µg/mL (≈ 5.27 µM).

Question: How did the MIC turn out when CCC/C(C)=N/N=C1\SCC(=O)N1Cc1cccc2ccccc12 was run?
Answer: Its MIC is 64 µg/mL (≈ 189 µM).

Question: O=C1CS/C(=N\N=C2CCCCCCC2)N1Cc1ccc([N+](=O)[O-])cc1 was tested. Which MIC did it give?
Answer: The MIC was 8 µg/mL (≈ 21.4 µM).

What follows are molecules tested on Enterobacter sp. (assay: Antibacterial activity against Enterobacter sp. after 18 to 22 hrs by broth microdilution method). Details: not given.
Assay type: functional
Method in brief: as §1

Question: Which MIC does the source give for CCC(CC)=N/N=C1\SCC(=O)N1Cc1ccc([N+](=O)[O-])cc1 here?
Answer: The MIC was > 256 µg/mL.

Question: For C/C(=N\N=C1/SCC(=O)N1Cc1cccc2ccccc12)c1cccs1, which MIC is on record?
Answer: The MIC was > 256 µg/mL.

Question: Which MIC does the source give for CCC/C(C)=N/N=C1\SCC(=O)N1Cc1cccc2ccccc12 here?
Answer: The MIC was > 256 µg/mL.

Question: With O=C1CS/C(=N\N=C2CCCCCCC2)N1Cc1ccc([N+](=O)[O-])cc1 as the molecule, how does the MIC read?
Answer: The MIC was > 256 µg/mL.

Each molecule was assayed on Pichia kudriavzevii (assay: Antifungal activity against Candida krusei clinical isolate after 24 hrs by sabouraud dextrose broth based microdilution method). Details: not given.
Assay type: functional
Method in brief: as §2

Question: With CCC(CC)=N/N=C1\SCC(=O)N1Cc1ccc([N+](=O)[O-])cc1 as the molecule, how does the MIC read?
Answer: The MIC was 32 µg/mL (≈ 95.7 µM).

Question: For C/C(=N\N=C1/SCC(=O)N1Cc1cccc2ccccc12)c1cccs1, which MIC is on record?
Answer: The MIC was 16 µg/mL (≈ 42.2 µM).

Question: CCC/C(C)=N/N=C1\SCC(=O)N1Cc1cccc2ccccc12 was tested. Which MIC did it give?
Answer: The MIC was 2 µg/mL (≈ 5.89 µM).

Question: For O=C1CS/C(=N\N=C2CCCCCCC2)N1Cc1ccc([N+](=O)[O-])cc1, which MIC is on record?
Answer: The MIC was 16 µg/mL (≈ 42.7 µM).

Each molecule was assayed on Staphylococcus haemolyticus (assay: Antibacterial activity against Staphylococcus haemolyticus after 18 to 22 hrs by broth microdilution method). Details: not given.
Assay type: functional
Method in brief: as §1

Question: How did the MIC turn out when CCC(CC)=N/N=C1\SCC(=O)N1Cc1ccc([N+](=O)[O-])cc1 was run?
Answer: The MIC was > 256 µg/mL.

Question: C/C(=N\N=C1/SCC(=O)N1Cc1cccc2ccccc12)c1cccs1 was tested. Which MIC did it give?
Answer: The MIC was > 256 µg/mL.

Question: With CCC/C(C)=N/N=C1\SCC(=O)N1Cc1cccc2ccccc12 as the molecule, how does the MIC read?
Answer: Its MIC is > 256 µg/mL.

Question: For O=C1CS/C(=N\N=C2CCCCCCC2)N1Cc1ccc([N+](=O)[O-])cc1, which MIC is on record?
Answer: The MIC was > 256 µg/mL.

Each molecule was assayed on Staphylococcus warneri (assay: Antibacterial activity against Staphylococcus warneri after 18 to 22 hrs by broth microdilution method). Details: not given.
Assay type: functional
Method in brief: as §1

Question: Which MIC does the source give for CCC(CC)=N/N=C1\SCC(=O)N1Cc1ccc([N+](=O)[O-])cc1 here?
Answer: The MIC was > 256 µg/mL.

Question: For C/C(=N\N=C1/SCC(=O)N1Cc1cccc2ccccc12)c1cccs1, which MIC is on record?
Answer: The MIC was > 256 µg/mL.

Question: How did the MIC turn out when CCC/C(C)=N/N=C1\SCC(=O)N1Cc1cccc2ccccc12 was run?
Answer: Its MIC is > 256 µg/mL.

Question: With O=C1CS/C(=N\N=C2CCCCCCC2)N1Cc1ccc([N+](=O)[O-])cc1 as the molecule, how does the MIC read?
Answer: Its MIC is > 256 µg/mL.

The molecules below were run on [Candida] sake (assay: Antifungal activity against Candida sake clinical isolate after 24 hrs by sabouraud dextrose broth based microdilution method). Details: Fermentozyma sake.
Assay type: functional
Method in brief: as §2

Question: CCC(CC)=N/N=C1\SCC(=O)N1Cc1ccc([N+](=O)[O-])cc1 was tested. Which MIC did it give?
Answer: Its MIC is 2 µg/mL (≈ 5.98 µM).

Question: Which MIC does the source give for C/C(=N\N=C1/SCC(=O)N1Cc1cccc2ccccc12)c1cccs1 here?
Answer: Its MIC is 2 µg/mL (≈ 5.27 µM).

Question: CCC/C(C)=N/N=C1\SCC(=O)N1Cc1cccc2ccccc12 was tested. Which MIC did it give?
Answer: Its MIC is 16 µg/mL (≈ 47.1 µM).

Question: How did the MIC turn out when O=C1CS/C(=N\N=C2CCCCCCC2)N1Cc1ccc([N+](=O)[O-])cc1 was run?
Answer: The MIC was 16 µg/mL (≈ 42.7 µM).
